In brackets after ≈: the same amount, converted by molar mass.
Legend:
Plasmodium berghei [1] = assay: Increase in mean survival time in Plasmodium berghei inoculated mice (Mus musculus) following 160 mg/kg administration; type: functional
Mus musculus [2] = assay: In vivo antimalarial activity against Plasmodium berghei in the mice (Mus musculus) at 80 mg/kg dosage; type: functional
Summary of the method: (§1)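 Mortality-based mouse test against the drug-sensitive P. berghei strain KBG 173, run at the Leo Rane Laboratory. Groups of five mice per dose level were scored for cures and for toxic deaths.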

Plasmodium berghei [3] = assay: Increase in mean survival time in Plasmodium berghei inoculated mice (Mus musculus) following 40 mg/kg administration; type: functional
Mus musculus [4] = assay: In vivo antimalarial activity against Plasmodium berghei in the mice (Mus musculus) at 640 mg/kg dosage; C=cure; type: functional, organism-based; set-up: dose 640 mg/kg; summary of the method: as §1
Plasmodium falciparum [5] = assay: In vitro antimalarial potency against multidrug-resistant Plasmodium falciparum Vietnam Smith strain; type: functional; details: read-out: ID50 (the source's name)
Summary of the method: (§2)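 Semiautomated culture assay on P. falciparum. Stocks were 1 mg/mL in 1:1 DMSO/EtOH, diluted in culture medium as seven 2-fold steps over a 64-fold range, with chloroquine and mefloquine as plate controls. Plates ran 24 h at 37 °C under 5% O2/5% CO2/90% N2, then [G-3H]hypoxanthine was added for 18 h more. Harvested incorporation was read by scintillation counting as the viability index.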

Plasmodium falciparum [6] = assay: In vitro antimalarial potency against chloroquine-sensitive, pyrimethamine-resistant Plasmodium falciparum CAMP; type: functional; details: read-out: ID50 (the source's name); summary of the method: as §2
Mus musculus [7] = assay: In vivo antimalarial activity against Plasmodium berghei in the mice (Mus musculus) at 320 mg/kg dosage; type: functional; summary of the method: as §1
Mus musculus [8] = assay: In vivo antimalarial activity against Plasmodium berghei in the mice (Mus musculus) at 640 mg/kg dosage; type: functional; summary of the method: as §1
Mus musculus [9] = assay: In vivo antimalarial activity against Plasmodium berghei in the mice (Mus musculus) at 320 mg/kg dosage; C=cure; type: functional, organism-based; set-up: dose 320 mg/kg; summary of the method: as §1
Mus musculus [10] = assay: In vivo antimalarial activity against Plasmodium berghei in the mice (Mus musculus) at 20 mg/kg dosage; type: functional; summary of the method: as §1
Mus musculus [11] = assay: In vivo antimalarial activity against Plasmodium berghei in the mice (Mus musculus) at 640 mg/kg dosage; T= Toxicity; type: functional, organism-based; set-up: dose 640 mg/kg; summary of the method: as §1
Mus musculus [12] = assay: In vivo antimalarial activity against Plasmodium berghei in the mice (Mus musculus) at 40 mg/kg dosage; type: functional; summary of the method: as §1
Mus musculus [13] = assay: In vivo antimalarial activity against Plasmodium berghei in the mice (Mus musculus) at 160 mg/kg dosage; type: functional; summary of the method: as §1
Mus musculus [14] = assay: In vivo antimalarial activity against Plasmodium berghei in the mice (Mus musculus) at 320 mg/kg dosage; T= Toxicity; type: functional, organism-based; set-up: dose 320 mg/kg; summary of the method: as §1
Mus musculus [15] = assay: In vivo antimalarial activity against Plasmodium berghei in the mice (Mus musculus) at 160 mg/kg dosage; C=cure; type: functional, organism-based; set-up: dose 160 mg/kg; summary of the method: as §1
Mus musculus [16] = assay: In vivo antimalarial activity against Plasmodium berghei in the mice (Mus musculus) at 80 mg/kg dosage; C=cure; type: functional, organism-based; set-up: dose 80 mg/kg; summary of the method: as §1

Compound | increase in mean survival time (Plasmodium berghei [1]) | increase in mean survival time (Mus musculus [2]) | increase in mean survival time (Plasmodium berghei [3]) | cures (mice cured) (Mus musculus [4]) | IC50 (Plasmodium falciparum [5]) | IC50 (Plasmodium falciparum [6]) | increase in mean survival time (Mus musculus [7]) | increase in mean survival time (Mus musculus [8]) | further results
C/C(=N\N=C(/S)N1CC(C)OC(C)C1)c1cccc[n+]1[O-] (stereo not drawn) | 6.1 days | 6.1 days | 4.9 days | Cures | 0.046 µg/mL (≈ 0.149 µM) | 0.041 µg/mL (≈ 0.133 µM) | – | – | –
C/C(=N\N=C(/S)N1CCC(C)CC1)c1cccc[n+]1[O-] | 2.3 days | 2.2 days | 0.6 days | Cures | 0.073 µg/mL (≈ 0.25 µM) | 0.074 µg/mL (≈ 0.253 µM) | 4.2 days | – | –
CC(N/N=C(\S)N1CCCC1)c1cccc[n+]1[O-] (stereo not drawn) | 0 days | – | 0.8 days | – | – | – | – | 1.6 days | –
C/C(=N\N=C(/S)N1CCN(c2ccccn2)CC1)c1cccc[n+]1[O-] | 1.9 days | 0.3 days | 0.5 days | Cures | – | – | – | – | cure outcome (Mus musculus [9]): Cures
CC(N/N=C(\S)N1CCCCCC1)c1cccc[n+]1[O-] (stereo not drawn) | 0.8 days | 0.4 days | -0.2 days | – | – | – | 1.6 days | 3.5 days | –
C/C(=N\N=C(/S)N1CCCC(C)C1)c1cccc[n+]1[O-] (stereo not drawn) | 4.7 days | 1.6 days | 1.5 days | Cures | 0.051 µg/mL (≈ 0.174 µM) | 0.039 µg/mL (≈ 0.133 µM) | 1.4 days | – | –
C/C(=N\N=C(/S)N1CCCCC1)c1cccc[n+]1[O-] | 6.3 days | 1.3 days | 3.5 days | Cures | – | – | – | – | cure outcome (Mus musculus [9]): Cures
CC(N/N=C(\S)N1CCN(c2ccccn2)CC1)c1cccc[n+]1[O-] (stereo not drawn) | 0.2 days | – | – | – | – | – | – | 3.4 days | –
CC(N/N=C(\S)N1CC2CCC(CC2)C1)c1cccc[n+]1[O-] (stereo not drawn) | 0.9 days | 0.7 days | -0.3 days | Cures | – | – | 2.5 days | – | increase in mean survival time (Mus musculus [10]): -0.1 days
C/C(=N\N=C(/S)N1CCN(C=O)CC1)c1cccc[n+]1[O-] | 0.3 days | – | -0.3 days | – | – | – | – | – | increase in mean survival time (Mus musculus [11]): Toxic
C/C(=N\N=C(/S)N1CCCC1)c1cccc[n+]1[O-] | 1.5 days | 1.1 days | 0.9 days | – | 0.044 µg/mL (≈ 0.166 µM) | 0.048 µg/mL (≈ 0.182 µM) | – | 5.9 days | cure outcome (Mus musculus [9]): Cures
C/C(=N\N=C(/S)N1CCN(c2ccccc2)CC1)c1cccc[n+]1[O-] | 3.5 days | 1.7 days | 0.1 days | – | – | 0.062 µg/mL (≈ 0.174 µM) | 9.1 days | 8.3 days | –
C/C(=N\N=C(/S)N1CCCCCC1)c1cccc[n+]1[O-] | 3.1 days | 0.7 days | 0.9 days | – | – | – | 4.9 days | 7.1 days | –
C/C(=N\N=C(/S)N(C)C)c1cccc[n+]1[O-] | – | 0.7 days | – | – | 0.078 µg/mL (≈ 0.327 µM) | 0.054 µg/mL (≈ 0.227 µM) | – | 6.9 days | increase in mean survival time (Mus musculus [12]): 2.3 days; increase in mean survival time (Mus musculus [13]): 4.2 days; increase in mean survival time (Mus musculus [14]): Toxic
CC(N/N=C(\S)N1CCCCC1)c1cccc[n+]1[O-] (stereo not drawn) | 0.2 days | – | 0.2 days | – | – | – | – | 1.8 days | –
C/C(=N\N=C(/S)N1CCCCC1C)c1cccc[n+]1[O-] (stereo not drawn) | – | 3.3 days | 2.3 days | Cures | 0.08 µg/mL (≈ 0.274 µM) | 0.077 µg/mL (≈ 0.263 µM) | – | – | increase in mean survival time (Mus musculus [15]): Cures; cure outcome (Mus musculus [9]): Cures
C/C(=N\N=C(/S)N1CCSCC1)c1cccc[n+]1[O-] | 0.9 days | – | 0.1 days | – | – | 0.044 µg/mL (≈ 0.148 µM) | – | 1.5 days | –
CCOC(=O)N1CCN(/C(S)=N/N=C(\C)c2cccc[n+]2[O-])CC1 | – | – | 4.7 days | – | – | – | – | – | increase in mean survival time (Mus musculus [11]): Toxic; increase in mean survival time (Mus musculus [15]): Cures; increase in mean survival time (Mus musculus [16]): Cures; increase in mean survival time (Mus musculus [14]): Toxic
CCOC(=O)N1CCN(/C(S)=N/NC(C)c2cccc[n+]2[O-])CC1 (stereo not drawn) | 6.6 days | 6 days | – | – | – | – | 8 days | 9 days | increase in mean survival time (Plasmodium berghei [3]; 40 mg/kg): 1.2 days
3-Aza-bicyclo[3.2.2]nonane-3-carbothioic acid [1-(1-oxy-pyridin-2-yl)-ethylidene]-hydrazide; compound with copper(I) chloride | 1.4 days | – | -0.3 days | – | – | – | – | 2.4 days | –
C/C(=N\N=C(/S)N1CC2CCC(CC2)C1)c1cccc[n+]1[O-] | 1.1 days | 0.1 days | -0.7 days | Cures | 0.083 µg/mL (≈ 0.261 µM) | 0.086 µg/mL (≈ 0.27 µM) | 4.9 days | – | –

Source: ChEMBL document CHEMBL1122603, “2-Acetylpyridine thiosemicarbazones. 9. Derivatives of 2-acetylpyridine 1-oxide as potential antimalarial agents” (1984)
